# “And” between values parts separate entries of the source, which are not always exact repeats. Equal values may be shown once.
# System: U2OS
# Experiment: Multiplex assay against U2OS
# Type: toxicity, cell-based
# Details: human
# In short: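 Tubulin, mitochondrial-mass and membrane-permeability phenotypes are per cents of healthy-nucleus cells. Cells were gated by CellPathfinder machine learning into Hoechst high-intensity objects or normal cells, normal cells into healthy, pyknosed or fragmented nuclei, and pyknosed cells into mitotic or apoptotic. Before that, live cells stained at seeding with Hoechst33342, BioTracker Green Microtubule Cytoskeleton Dye, MitoTracker Red and Annexin V Alexa Fluor 680 were imaged on a CQ1 microscope at 37°C and 5% CO2 after compound addition.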
# [1] = 12 h, 1 µM, compound concentration 1 uM, replicate 1
# [2] = 12 h, 1 µM, compound concentration 1 uM, replicate 2
# [3] = 12 h, 10 µM, compound concentration 10 uM, replicate 1
# [4] = 12 h, 10 µM, compound concentration 10 uM, replicate 2
# [5] = 24 h, 1 µM, compound concentration 1 uM, replicate 1
# [6] = 24 h, 1 µM, compound concentration 1 uM, replicate 2
# [7] = 24 h, 10 µM, compound concentration 10 uM, replicate 1
# [8] = 24 h, 10 µM, compound concentration 10 uM, replicate 2
# [9] = 48 h, 10 µM, compound concentration 10 uM, replicate 1
# [10] = 48 h, 10 µM, compound concentration 10 uM, replicate 2
smiles,measurement,setting,value
C[C@@]1(C(=O)Nc2ccc(F)nc2)CCCN1c1nc(Nc2cc(C3CC3)n[nH]2)c2cccn2n1 [BMS-754807],Population Apoptotic (%),[1],25%
same,Population Fragmented Nuclei (%),[1],8%
same,Population Healthy Nuclei (%),[1],75%
same,Population Hoechst High Intensity Objects (%),[1],4%
same,Population Membrane Permeable-Phenotype (%),[1],61%
same,Population Mitochondria Different-Phenotype (%),[1],10%
same,Population Mitotic Cells (%),[1],74%
same,Population Normal (%),[1],95%
same,Population Pyknosed Nuclei (%),[1],15%
same,Population Tubulin-Different-Phenotype (%),[1],78%
same,Total Cell Count,[1],181
same,Population Apoptotic (%),[2],16%
same,Population Fragmented Nuclei (%),[2],36%
same,Population Healthy Nuclei (%),[2],56%
same,Population Hoechst High Intensity Objects (%),[2],27%
same,Population Membrane Permeable-Phenotype (%),[2],45%
same,Population Mitochondria Different-Phenotype (%),[2],25%
same,Population Mitotic Cells (%),[2],83%
same,Population Normal (%),[2],72%
same,Population Pyknosed Nuclei (%),[2],7%
same,Population Tubulin-Different-Phenotype (%),[2],62%
same,Total Cell Count,[2],117
same,Population Apoptotic (%),[3],41% and 56%
same,Population Fragmented Nuclei (%),[3],10% and 4%
same,Population Healthy Nuclei (%),[3],65% and 86%
same,Population Hoechst High Intensity Objects (%),[3],6% and 2%
same,Population Membrane Permeable-Phenotype (%),[3],6% and 9%
same,Population Mitochondria Different-Phenotype (%),[3],71% and 27%
same,Population Mitotic Cells (%),[3],58% and 43%
same,Population Normal (%),[3],93% and 97%
same,Population Pyknosed Nuclei (%),[3],24% and 8%
same,Total Cell Count,[3],191 and 183
same,Population Apoptotic (%),[4],33%
same,Population Fragmented Nuclei (%),[4],15% and 11%
same,Population Healthy Nuclei (%),[4],58% and 80%
same,Population Hoechst High Intensity Objects (%),[4],13% and 9%
same,Population Membrane Permeable-Phenotype (%),[4],22% and 16%
same,Population Mitochondria Different-Phenotype (%),[4],70% and 40%
same,Population Mitotic Cells (%),[4],66%
same,Population Normal (%),[4],86% and 90%
same,Total Cell Count,[4],53 and 85
same,Population Apoptotic (%),[5],38%
same,Population Fragmented Nuclei (%),[5],15%
same,Population Healthy Nuclei (%),[5],60%
same,Population Hoechst High Intensity Objects (%),[5],4%
same,Population Membrane Permeable-Phenotype (%),[5],63%
same,Population Mitochondria Different-Phenotype (%),[5],32%
same,Population Mitotic Cells (%),[5],61%
same,Population Normal (%),[5],95%
same,Population Pyknosed Nuclei (%),[5],24%
same,Population Tubulin-Different-Phenotype (%),[5],78%
same,Total Cell Count,[5],181
same,Population Apoptotic (%),[6],40%
same,Population Fragmented Nuclei (%),[6],41%
same,Population Healthy Nuclei (%),[6],47%
same,Population Hoechst High Intensity Objects (%),[6],20%
same,Population Membrane Permeable-Phenotype (%),[6],41%
same,Population Mitochondria Different-Phenotype (%),[6],30%
same,Population Mitotic Cells (%),[6],60%
same,Population Normal (%),[6],79%
same,Population Pyknosed Nuclei (%),[6],10%
same,Population Tubulin-Different-Phenotype (%),[6],51%
same,Total Cell Count,[6],114
same,Population Apoptotic (%),[7],28% and 49%
same,Population Fragmented Nuclei (%),[7],11% and 15%
same,Population Healthy Nuclei (%),[7],76% and 54%
same,Population Hoechst High Intensity Objects (%),[7],5% and 8%
same,Population Membrane Permeable-Phenotype (%),[7],11% and 8%
same,Population Mitochondria Different-Phenotype (%),[7],51% and 74%
same,Population Mitotic Cells (%),[7],71% and 50%
same,Population Normal (%),[7],94% and 91%
same,Population Pyknosed Nuclei (%),[7],11% and 30%
same,Total Cell Count,[7],187 and 184
same,Population Fragmented Nuclei (%),[8],17% and 12%
same,Population Healthy Nuclei (%),[8],47% and 74%
same,Population Hoechst High Intensity Objects (%),[8],9% and 11%
same,Population Membrane Permeable-Phenotype (%),[8],22%
same,Population Mitochondria Different-Phenotype (%),[8],59% and 45%
same,Population Mitotic Cells (%),[8],62% and 90%
same,Population Normal (%),[8],90% and 88%
same,Population Pyknosed Nuclei (%),[8],34% and 12%
same,Population Tubulin-Different-Phenotype (%),[8],77% and 28%
same,Total Cell Count,[8],51 and 89
same,Population Apoptotic (%),[9],72%
same,Population Fragmented Nuclei (%),[9],26%
same,Population Healthy Nuclei (%),[9],21%
same,Population Hoechst High Intensity Objects (%),[9],11%
same,Population Membrane Permeable-Phenotype (%),[9],13%
same,Population Mitochondria Different-Phenotype (%),[9],75%
same,Population Mitotic Cells (%),[9],27%
same,Population Normal (%),[9],88%
same,Population Pyknosed Nuclei (%),[9],52%
same,Population Tubulin-Different-Phenotype (%),[9],88%
same,Total Cell Count,[9],193
same,Population Apoptotic (%),[10],66%
same,Population Fragmented Nuclei (%),[10],25%
same,Population Healthy Nuclei (%),[10],30%
same,Population Hoechst High Intensity Objects (%),[10],20%
same,Population Membrane Permeable-Phenotype (%),[10],91%
same,Population Mitochondria Different-Phenotype (%),[10],83%
same,Population Mitotic Cells (%),[10],33%
same,Population Normal (%),[10],80%
same,Population Pyknosed Nuclei (%),[10],45%
same,Population Tubulin-Different-Phenotype (%),[10],91%
same,Total Cell Count,[10],50

# Reference: ChEMBL document CHEMBL4689842, “EUbOPEN Chemogenomics Library wave 1” (2021)
